Hits are enriched below; roughly 11% of the tested compounds scored in any of these assays.
G6PDH counter – L. mesenteroides G6PDH inhibitors, counter-screen for G6PDH-coupled screening assays, biochemical, Leuconostoc mesenteroides enzyme; hit rate 0.12% among 200,000; AID 1020, 2008; Purified L. mesenteroides G6PDH, diaphorase/resazurin coupled fluorescence, 45 min; inhibition, % at 5 µM
L major viab – Leishmania major promastigote growth inhibition, primary screen; Leishmania major promastigotes, resazurin fluorescence viability; inhibition, % at 10 µM; hit rate 9% among 200,000;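 note: promastigotes grown with compound for 44 hours at 28 °C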
Diaphorase inh – diaphorase inhibitors and chemical oxidizers, primary screen, counter-screen for diaphorase-coupled primary assays, biochemical, uHTS, resorufin fluorescence | diaphorase resazurin-to-resorufin fluorescence, NADH, 16 min; bacterial (C. kluyveri) enzyme, not human | inhibition, % at 20 µM | hit rate 0.69% among 190,000;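 active = primary screen inhibition at 20 µM above a set limit, cut at about 50% in these data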;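 note: plate controls were DMSO with full reaction for no effect and wells lacking NADH for full effect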
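Assay system: diaphorase enzyme from Clostridium kluyveri. Quantity: enzyme working solution with 0.14 U/mL diaphorase. Schedule: reaction incubation of 16 min at room temperature. Technique: resorufin fluorescence, excitation 544 nm, emission 590 nm. Controls: No-NADH positive control and DMSO neutral control.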
Diaphorase act – compounds boosting diaphorase resazurin reduction – biochemical, uHTS, resorufin fluorescence, counter-screen for diaphorase-coupled primary assays, primary screen; hit rate 0.005% among 190,000; AID 1229, 2008; activation factor at 20 µM; Diaphorase/resazurin coupled assay, 16 min; stronger effect = higher value; 1 = vehicle wells, 0 = NADH-free wells;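 active = diaphorase activity raised at least twofold by the compound at 20 µM; inactive = activation factor below 2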
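Test system: Clostridium kluyveri diaphorase, purified enzyme. Buffer or medium: 50 mM HEPES pH 7.4 buffer plus MgCl2 and Tween 20. Also added: 0.114 mM NADH and 0.1 mM resazurin, final amounts. Dosing: compound 20 µM once, DMSO 1%. Schedule: 16 min enzyme reaction, ambient temperature. Detection: fluorescence of resorufin, 544 nm excitation, 590 nm emission.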
WT yeast gro inh – growth inhibition of WT strain, primary screen, mitochondrial fusion inhibitor project, WT and mutant strains, chemical genetic. mitochondrial fusion phenotypic screen. inhibition, % at 10 µM. hit rate 2.1% among 190,000; in the data active = inhibition above about 58%; tested in S. cerevisiae
Numbers without * were called inactive. Cut-off read from the data, not from the text of the source, unless noted: active = inhibition above about 50%; inactive = the rest.

SMILES	G6PDH counter	L major viab	Diaphorase inh	Diaphorase act	WT yeast gro inh
CC(=O)N(CC(C)(C)CC=C(C)C)c1ccccc1	7	-6	-13	1.1	1
CCOC(=O)c1ccc2nc(CCC(=O)N[C@H](C(=O)OC)C(C)C)c(=O)n(CC)c2c1	0	6	-2	1	-4
Nc1c(C(=O)NCc2ccco2)c2nc3ccccc3nc2n1CCc1ccc(F)cc1	21	99*	35	0.7	-13
CCOC(=O)c1cc2c(ccn2C)n1CC(=O)N(Cc1ccccc1)c1ccccc1	-16	98*	19	0.8	38
Cc1csc(NC(=O)C(NC(=O)c2ccccc2F)C(C)C)n1 (configuration not stated)	5	-2	-7	1.1	5
CCOc1ccc(S(=O)(=O)NCCN2CCOCC2)c2ccccc12	-1	96*	9	0.9	-4
CCCCN=C1NC(=O)C(CC(=O)NCCc2ccc(OC)cc2)S1 (configuration not stated)	0	5	2	1	-14
Cc1nn(C(=O)CNS(=O)(=O)c2ccccc2)c(C)c1Sc1ccc(Cl)cc1	11	51*	14	0.9	32
CC1CCN(CC(=O)Nc2ccc(N3CCCCCC3)cc2)CC1	11	78*	25	0.8	3
CCOC(=O)c1nc(Nc2cc(C)cc(C)c2)c2ccccc2n1	1	52*	16	0.8	4
CC(O)CNCCOc1ccccc1OCc1ccccc1 (configuration not stated)	19	88*	6	0.9	17
O=C(CN1CCOCC1)Nc1cccc(S(=O)(=O)N2CCCCCC2)c1	11	-5	-3	1	17
Cc1ccccc1Nc1c(-c2ccncc2)nc2ccc(Br)cn12	7	96*	7	0.9	17
CN(C)S(=O)(=O)c1cccc(NC(=S)NN=C(Cc2ccccc2)Cc2ccccc2)c1	12	38	20	0.8	2
CCOCCCNS(=O)(=O)c1ccc(NC(=O)c2ccc([N+](=O)[O-])cc2Cl)cc1	0	74*	13	0.9	-10
COc1ccc(-c2cn(-c3ccc(C)cc3C)c(=O)[nH]2)cc1OC	6	-7	9	0.9	4
CN(CC(=O)Nc1ccc(Cl)cc1)CC(=O)Nc1cc(Cl)ccc1C#N	4	43	12	0.9	39
COc1cccc(NC(=O)CCSc2ccc(C)cc2)c1	7	-3	9	0.9	-2
CCC1=NN2C(=N)/C(=C\c3cccn3-c3ccc(Br)cc3)C(=O)N=C2S1	-1	-10	41	0.6	23
O=C(CSc1nnc2c(Cl)cc(C(F)(F)F)cn12)Nc1ccc2c(c1)OCO2	7	-1	20	0.8	5
Cc1ccc2sc(C)[n+](CCO)c2c1	-2	9	7	0.9	-1
C[N+]1(CC(=O)OC2CCCCCCCCCCC2)CCCC1	2	100*	7	0.9	32
C=CCn1c(CNc2ccccc2)nnc1SCC(=O)N/N=C/c1ccccc1O	-11	97*	4	1	-1
CN(C)c1ccc(/C=N/NC(=O)COc2ccccc2)cc1	-6	-8	8	0.9	-6
Cc1ccc(NC(=O)Nc2ccc(F)cc2F)c(OC(F)F)c1	8	0	-6	1.1	-9
CCOc1cc(C(c2c(C)[nH][nH]c2=O)c2c(C)[nH][nH]c2=O)ccc1OCc1ccc([N+](=O)[O-])cc1	9	100*	29	0.7	1
Fc1ccc(Nc2c3c(nc4ccccc24)CCC3)cc1	-4	72*	9	0.9	3
COc1cccc(CN(c2ccc3c(c2)CCC3)S(=O)(=O)c2ccc(-n3cnnn3)c(OC)c2)c1	-8	66*	6	0.9	2
CCOC(=O)c1sc(NC(=O)C(C)C)c(C#N)c1C	19	-1	5	1	12
CCOC(=O)C1CCN(S(=O)(=O)c2c(C)n[nH]c2C)CC1	-17	1	6	0.9	67*

High-throughput results deposited in PubChem BioAssay by several laboratories.
